KCNK9 inh: blocks the human KCNK9 two-pore domain potassium channel; B-score at 10 µM; HEK293 KCNK9, FluxOR thallium flux fluorescence; stronger effect = lower value; 310,000 compounds, 1.2% hits; AID 488922;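 active = ratio B-score over 3 SD below the library mean, with starting fluorescence within 5 SD of its mean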;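 also: negative B-score means less thallium flux so channel inhibition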
KCC2 mod: modulators of human KCC2 chloride dependent transport; Q9H2X9; KCC2 cells, thallium flux FluoZin-2 fluorescence; B-score of Tl+ flux slope (higher = more flux/activation; lower = inhibition) at 10 µM; 190,000 compounds, 2.2% hits;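 active = thallium flux slope and its plate-corrected score both differing from the plate sample mean at a set confidence after two filtering rounds, in either direction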;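 also: slope of fluorescence scaled to starting intensity during 10 to 20 s after thallium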
KCNK3 block: human KCNK3 channel inhibition, primary screen; 340,000 compounds, 0.84% hits; CHO-KCNK3 thallium flux, FluxOR fluorescence; stronger effect = lower value; B-score at 10 µM; AID 602410; O14649;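 active = B-score under library mean minus 4 SD, starting fluorescence ratio at most library mean plus 5 SD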;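 also: more negative B-score means stronger inhibition of thallium flux through KCNK3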
KCNQ1 act: potentiates or activates the human KCNQ1 potassium channel. P51787. AID 2648. 310,000 compounds, 0.35% hits. CHO-K1 KCNQ1, thallium flux FluxOR fluorescence; stronger effect = higher value. B-score at 10 µM;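 active = fluorescence ratio B-score, a plate-corrected score, at least three library SD, with initial intensity B-score within 5 SD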
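Test system: CHO-K1 cells stably expressing KCNQ1 / Medium: assay buffer / Also added: depolarizing K+/Tl+ stimulus, K2SO4 and Tl2SO4 each 12.5 mM in 5x stock / Incubation: 90 min dye loading and 20 min compound exposure, both at room temperature / Signal: thallium influx via FluxOR fluorescence, kinetic imaging / Evaluation: B score of baseline-normalized fluorescence ratio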
KCNQ1 block: inhibitors of human KCNQ1 potassium channel | P51787 | CHO-K1 KCNQ1, FluxOR thallium flux fluorescence; stronger effect = higher value | B-score at 10 µM | 310,000 compounds, 1.3% hits | AID 2642;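 active = compounds whose thallium flux B-score, printed positive for inhibition, exceeds three library SD while starting fluorescence stays within three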;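 also: channel opened by potassium depolarization with thallium stimulus after 20 min compound exposure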
hERG rescue: hERG (human) protection from proarrhythmic block; 310,000 compounds, 0.51% hits; Q12809; CHO-hERG, FluxOR thallium flux, dofetilide IC70 present; activation (rescue from dofetilide block), less the hit threshold, % at 10 µM; AID 1511;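 active = activation above the mean of controls blocked by dofetilide plus 5 SD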;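 also: thallium influx through hERG after potassium depolarization seen as dye fluorescence rise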
KCNK9 block conf: confirmation of human KCNK9 potassium channel inhibitors; shares compounds with KCNK9 inh; HEK293 KCNK9 cells, FluxOR thallium flux fluorescence; inhibition, % at 10 µM; 4,900 compounds, 43% hits; AID 492992;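 active = thallium signal inhibited by more than 5 SD of the compound-free buffer control wells, on both duplicate plates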;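 also: 0% = assay buffer control wells without compound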
Kir2-1 spec: selectivity of KCNK9 modulators against mouse Kir2.1 | shares compounds with KCNK9 inh | Kir2.1 cells, FluxOR thallium flux fluorescence | inhibition, % at 10 µM | 4,900 compounds, 4% hits | AID 492993;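 active = thallium signal drop more than 5 SD beyond the mean of the no-compound control wells, seen in both duplicate plates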;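 also: signal is fluorescence rise after thallium addition divided by baseline fluorescence; plate controls were assay buffer only for no effect and full block by chlorpromazine control for full effect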
Target sequence (P35561 whole entry, looked up): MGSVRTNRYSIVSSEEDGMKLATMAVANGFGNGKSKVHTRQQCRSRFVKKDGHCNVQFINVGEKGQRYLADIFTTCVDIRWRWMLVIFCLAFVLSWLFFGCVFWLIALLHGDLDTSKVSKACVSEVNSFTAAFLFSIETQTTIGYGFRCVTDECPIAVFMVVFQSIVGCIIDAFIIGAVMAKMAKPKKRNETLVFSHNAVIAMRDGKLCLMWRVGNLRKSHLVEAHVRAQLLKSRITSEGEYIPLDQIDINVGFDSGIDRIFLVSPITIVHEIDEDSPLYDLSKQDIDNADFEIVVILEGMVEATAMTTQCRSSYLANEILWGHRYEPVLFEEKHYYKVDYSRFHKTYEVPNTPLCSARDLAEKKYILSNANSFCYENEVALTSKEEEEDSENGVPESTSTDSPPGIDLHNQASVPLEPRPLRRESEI
HEK293 Tl ctr: second check of KCNK9 modulator effects in non-induced HEK293 cells; 4,900 compounds, 40% hits; shares compounds with KCNK9 inh; inhibition, % at 10 µM; AID 492997; FluxOR thallium flux;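 active = thallium signal drop beyond 5 SD of the untreated control mean, on both duplicate plates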;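 also: plate controls were buffer only IC0 wells for no effect and SID17386958 at its maximal inhibitory level for full effect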
* marks the source's active call; other numbers are inactive results. Rows were chosen to be rich in hits. Some 4.1% of all compounds tested hit in one or more screens of this group.

Screening CCN(CC)C(=O)C(=O)c1cccn1-c1ccc(C#N)cc1 returned KCNK9 inh inactive, KCNK3 block inactive, KCNQ1 act inactive, KCNQ1 block inactive and hERG rescue -10.
For CCC(=O)NNc1nc2c(C)cc(C)cc2s1 the results were KCNK9 inh inactive, KCNK3 block inactive, KCNQ1 act inactive, KCNQ1 block inactive and hERG rescue -8.
O=C(CN1CCSC1=O)N1CCN(S(=O)(=O)c2ccc(F)cc2)CC1 was read as KCNK3 block inactive.
For Cc1cccc(N2C(=O)C3CCC(c4ccccc4)CC3C2=O)c1 (stereo not drawn) the results were KCNK9 inh inactive, KCC2 mod -0.68, KCNK3 block inactive, KCNQ1 act inactive, KCNQ1 block inactive, hERG rescue -1, KCNK9 block conf inactive, Kir2-1 spec inactive and HEK293 Tl ctr inactive.
Screening O=C(O)c1cc(-c2ccc(Cl)s2)[nH]n1 returned KCNK9 inh inactive, KCC2 mod 0.45, KCNK3 block inactive, KCNQ1 act inactive, KCNQ1 block inactive and hERG rescue -16.
Screening COc1ccc(CCC(C)Nc2ccccc2F)cc1 (stereo not drawn) returned KCNK9 inh inactive, KCC2 mod -0.43, KCNK3 block inactive, KCNQ1 act inactive, KCNQ1 block inactive and hERG rescue -4.
`COc1ccccc1-n1c(SC)nc2c(sc(=S)n2-c2ccccc2)c1=O` gave KCNK9 inh inactive, KCNK3 block inactive, KCNQ1 act inactive, KCNQ1 block inactive and hERG rescue -9.
For C/C(=N\NC(=O)c1nn(C)c(C)c1Br)c1ccc(NC(=O)C2CCCC2)cc1 the results were KCNK9 inh -12*, KCNK3 block inactive, KCNQ1 act inactive, KCNQ1 block inactive, hERG rescue -7, KCNK9 block conf 68%*, Kir2-1 spec inactive and HEK293 Tl ctr inactive.
Cc1ccccc1N1CCN(C2CCCN(C(=O)c3cnsn3)C2)CC1 (stereo not drawn) was read as KCNK9 inh inactive, KCNK3 block inactive, KCNQ1 act inactive, KCNQ1 block inactive, hERG rescue -10, KCNK9 block conf inactive, Kir2-1 spec inactive and HEK293 Tl ctr inactive.
For CN(C)C(=O)c1ccc(Nc2nc(-c3cccs3)nc3ccccc23)cc1 the results were KCNK9 inh inactive, KCNK3 block inactive, KCNQ1 act inactive, KCNQ1 block inactive and hERG rescue -28.
For Cc1cc(Cn2nc(-c3ccccc3C)cc2C(=O)O)on1 the results were KCNK3 block inactive.
`Cc1sc(NC(=O)CCl)c(C(=O)c2ccccc2)c1C` gave KCNK9 inh inactive, KCNK3 block inactive, KCNQ1 act inactive, KCNQ1 block inactive and hERG rescue -5.
For COC(=O)c1sccc1NC(=O)c1ccc(C)cc1 the results were KCNK9 inh inactive, KCNK3 block inactive, KCNQ1 act inactive, KCNQ1 block inactive and hERG rescue -6.

Bioassay records deposited in PubChem BioAssay by several laboratories.
